pKi: −log10 of the molar value. ≈ marks a conversion by molar mass, not a printed value. Calls of active or inactive are those of the source. No cut-off for these calls is given here.
Columns and labels:
[1] = test system: Mycobacterium tuberculosis; assay: Antimicrobial activity against Mycobacterium tuberculosis H37Rv assessed as growth inhibition at 100 ug/ml after 7 days by serial twofold dilution method; format: functional, organism-based
How it was run: (§1)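 Broth microdilution against H37Rv in Middlebrook 7H9-ADS-G, with 0.05% Tween 80. Compounds from DMSO stock (10 mg/ml), twofold serial dilution on plate. Inoculum is a 1/25 dilution of a mid-log suspension (McFarland 1.0), ~10⁶ CFU per well. Rifampicin control; growth and sterility controls. Incubated 37 °C for 7 days. Growth read visually by turbidity; run in duplicate.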

[2] = Inhibition of Mycobacterium tuberculosis Rv3588c beta-carbonic anhydrase by stopped flow assay
How it was run: (§2)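 Recombinant mtCA enzyme. CO2 hydration was followed by stopped-flow with phenol red indicator (0.02 mM) read at 557 nm, in 20 mM Hepes pH 7.5 with 20 mM Na2SO4, over 10–100 s. CO2 was 1.7–17 mM. Inhibitor was diluted in water and preincubated with enzyme 15 min at room temperature. Uncatalyzed rate subtracted; three determinations.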

[3] = test system: Mycobacterium tuberculosis; assay: Antimicrobial activity against Mycobacterium tuberculosis H37Rv assessed as growth inhibition at 50 ug/ml after 7 days by serial twofold dilution method; format: functional, organism-based; how it was run: as §1
[4] = Inhibition of Mycobacterium tuberculosis Rv1284 beta-carbonic anhydrase by stopped flow assay; how it was run: as §2
[5] = Inhibition of Mycobacterium tuberculosis Rv3273 beta-carbonic anhydrase by stopped flow assay; how it was run: as §2
[6] = test system: Mycobacterium tuberculosis; assay: Antimicrobial activity against Mycobacterium tuberculosis H37Rv assessed as growth inhibition at < /= 25 ug/ml after 7 days by serial twofold dilution method; format: functional, organism-based; how it was run: as §1
[7] = test system: Mycobacterium tuberculosis; assay: Antimicrobial activity against Mycobacterium tuberculosis H37Rv after 30 days; format: functional
How it was run: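 M. tuberculosis H37Rv, fresh culture, ~1 × 10³ CFU plated onto solid Middlebrook 7H11 with ADS (1/10 v/v) and glycerol (1% v/v). Compound added to molten medium in wells at chosen concentrations. Incubated 37 °C for 30 days, then inspected visually. MIC99.9% taken as the concentration giving 99.9% reduction in cell counts.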

| Structure (SMILES) | growth inhibition (GI) [1] | pKi [2] | growth inhibition (GI) [3] | pKi [4] | pKi [5] | growth inhibition (GI) [6] | MIC [7] |
| --- | --- | --- | --- | --- | --- | --- | --- |
| CC(=O)OC[C@H]1O[C@@H](CC(=O)/C=C/c2ccc(O)cc2)[C@H](OC(C)=O)[C@@H](OC(C)=O)[C@H]1OC(C)=O | inactive | 5.94 | inactive | 5.35 | 4.92 | inactive |  |
| CC(=O)OC[C@H]1O[C@@H](CC(=O)/C=C/c2cccc(O)c2)[C@H](OC(C)=O)[C@@H](OC(C)=O)[C@@H]1OC(C)=O | Active | 6.19 | Active | 5.68 | 4.72 | inactive | 3.12 µg/mL (≈ 6.35 µM) |
| O=C(/C=C/c1cccc(O)c1)C[C@@H]1O[C@H](CO)[C@@H](O)[C@H](O)[C@H]1O | inactive | 6.62 | inactive | 6.85 | 5.21 | inactive |  |
| CC(=O)OC[C@H]1O[C@@H](CC(=O)/C=C/c2cccc(O)c2)[C@H](OC(C)=O)[C@@H](OC(C)=O)[C@H]1OC(C)=O | inactive | 6.06 | inactive | 5.42 | 4.81 | inactive |  |
| O=C(/C=C/c1ccc(O)cc1)C[C@@H]1O[C@H](CO)[C@@H](O)[C@H](O)[C@H]1O | Active | 6.89 | Active | 6.03 | 5.38 | inactive |  |
| CC(=O)OC[C@H]1O[C@@H](CC(=O)/C=C/c2ccc(O)cc2)[C@H](OC(C)=O)[C@@H](OC(C)=O)[C@@H]1OC(C)=O | Active | 6.46 | Active | 5.54 | 4.88 | inactive | > 100 µg/mL |
| O=C(/C=C/c1ccc(O)cc1)C[C@@H]1O[C@H](CO)[C@H](O)[C@H](O)[C@H]1O | inactive | 6.03 | inactive | 5.35 | 5.38 | inactive |  |
| O=C(/C=C/c1cccc(O)c1)C[C@@H]1O[C@H](CO)[C@H](O)[C@H](O)[C@H]1O | Active | 6.29 | Active | 5.94 | 5.49 | inactive | 100 µg/mL (≈ 308 µM) |
| Oc1ccccc1 [PHENOL] |  |  |  | 4.19 | 4.10 |  |  |
